From ChEMBL document CHEMBL3526063, “Metabolism and pharmacokinetics of JM6 in mice: JM6 is not a prodrug for Ro-61-8048” (Drug Metab Dispos, 2012)

Columns and labels:
[1] = target: Kynurenine 3-monooxygenase (Rattus norvegicus, UniProt O88867); assay: Inhibition of Wistar rat KMO assessed as 3-hydroxykynurenine formation preincubated for 5 mins using 100 uM kynurenine as substrate by LC-MS/MS analysis
Procedure, shortened: (§1)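 Liver mitochondrial KMO preparation (mouse C57 BL/6J, rat Wistar, human) at 0.3 mg protein/mL in 100 mM potassium phosphate pH 7.4 with 200 µM NADPH, 0.4 U/mL G6PDH, 3 mM glucose 6-phosphate. Compound pre-incubated 5 min at 25°C, then 100 µM kynurenine added; 40 min (rodent) or 60 min (human). Stopped with TCA; 3-hydroxykynurenine by LC-MS/MS. IC50 from 8-point 3-fold dilutions (top 3 or 30 µM), triplicates, n≥2 runs.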

[2] = target: Kynurenine 3-monooxygenase (Mus musculus, UniProt Q91WN4); assay: Inhibition of C57BL/6J mouse KMO assessed as 3-hydroxykynurenine formation preincubated for 5 mins using 100 uM kynurenine as substrate by LC-MS/MS analysis; procedure, shortened: as §1
Kynurenine 3-monooxygenase (Mus musculus, UniProt Q91WN4), sequence (Q91WN4 whole entry): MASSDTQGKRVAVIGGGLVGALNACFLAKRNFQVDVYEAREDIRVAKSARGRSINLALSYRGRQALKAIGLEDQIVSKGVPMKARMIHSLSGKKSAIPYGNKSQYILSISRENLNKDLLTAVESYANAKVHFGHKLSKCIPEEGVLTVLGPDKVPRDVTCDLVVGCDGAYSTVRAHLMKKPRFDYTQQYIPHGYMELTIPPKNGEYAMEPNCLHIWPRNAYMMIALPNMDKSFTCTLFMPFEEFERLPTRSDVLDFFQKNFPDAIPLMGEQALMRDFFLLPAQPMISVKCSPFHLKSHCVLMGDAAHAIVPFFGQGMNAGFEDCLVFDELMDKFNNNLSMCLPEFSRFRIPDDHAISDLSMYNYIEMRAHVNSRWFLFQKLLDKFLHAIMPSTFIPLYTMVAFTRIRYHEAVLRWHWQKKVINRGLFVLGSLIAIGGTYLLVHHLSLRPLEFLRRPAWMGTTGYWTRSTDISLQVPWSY

[3] = target: Kynurenine 3-monooxygenase (Homo sapiens, UniProt O15229); assay: Inhibition of human KMO assessed as 3-hydroxykynurenine formation preincubated for 5 mins using 100 uM kynurenine as substrate by LC-MS/MS analysis; procedure, shortened: as §1
Kynurenine 3-monooxygenase (Homo sapiens, UniProt O15229), sequence (O15229 whole entry): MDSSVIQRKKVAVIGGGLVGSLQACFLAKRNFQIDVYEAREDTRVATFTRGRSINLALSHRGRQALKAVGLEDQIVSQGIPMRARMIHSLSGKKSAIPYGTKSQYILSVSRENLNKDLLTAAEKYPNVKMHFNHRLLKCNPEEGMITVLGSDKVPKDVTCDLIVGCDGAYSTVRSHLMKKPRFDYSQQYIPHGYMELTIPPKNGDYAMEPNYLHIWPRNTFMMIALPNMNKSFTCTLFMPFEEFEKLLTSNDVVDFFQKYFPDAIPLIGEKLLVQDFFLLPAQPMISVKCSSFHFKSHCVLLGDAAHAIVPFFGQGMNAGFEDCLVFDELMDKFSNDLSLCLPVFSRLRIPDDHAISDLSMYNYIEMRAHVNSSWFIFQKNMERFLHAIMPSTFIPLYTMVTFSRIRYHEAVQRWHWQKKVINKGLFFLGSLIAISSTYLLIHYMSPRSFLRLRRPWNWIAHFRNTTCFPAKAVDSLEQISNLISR

Kynurenine 3-monooxygenase (Rattus norvegicus, UniProt O88867), sequence (O88867 whole entry): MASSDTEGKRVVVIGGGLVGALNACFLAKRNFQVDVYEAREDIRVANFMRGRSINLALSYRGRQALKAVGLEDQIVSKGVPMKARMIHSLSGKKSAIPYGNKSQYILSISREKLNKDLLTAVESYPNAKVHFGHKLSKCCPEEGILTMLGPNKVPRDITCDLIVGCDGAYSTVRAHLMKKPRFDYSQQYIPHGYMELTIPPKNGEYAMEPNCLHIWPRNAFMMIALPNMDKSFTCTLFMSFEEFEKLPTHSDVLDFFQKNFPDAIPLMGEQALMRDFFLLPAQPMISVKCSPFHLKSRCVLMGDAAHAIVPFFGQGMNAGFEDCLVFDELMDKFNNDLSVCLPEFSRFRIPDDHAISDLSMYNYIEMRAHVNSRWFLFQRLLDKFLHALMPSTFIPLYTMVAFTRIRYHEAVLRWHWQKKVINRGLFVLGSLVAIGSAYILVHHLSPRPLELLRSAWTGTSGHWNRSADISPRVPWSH

SMILES | IC50 [1] [µM] | IC50 [2] [µM] | IC50 [3] [µM]
COc1ccc(S(=O)(=O)Nc2nc(-c3cccc([N+](=O)[O-])c3)c(CO)s2)cc1OC | 11 | 22 | 39
COc1ccc(S(=O)(=O)Nc2nc(-c3cccc([N+](=O)[O-])c3)c(CN)s2)cc1OC | 10 | 27 | 17
